Compounds with a hit are over-represented: about 1.4% of the library has one in this group of screens.
APOBEC3A inh: APOBEC3A ssDNA deaminase inhibitors, primary screen, selectivity assay for APOBEC3G inhibitor project, biochemical, FAM/TAMRA oligo cleavage fluorescence. DNA dC->dU-editing enzyme APOBEC-3A (Homo sapiens), P31941. recombinant A3A, FAM/TAMRA ssDNA deamination fluorescence. inhibition, % at 20 µM. 330,000 compounds, 0.41% hits. AID 493011, 2011;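 active = at least 40% inhibition at 20 µM here, with at most 30% in a related deaminase screen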;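 note: plate controls were A3A with DMSO for no effect and wells lacking A3A enzyme for full effect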
Target sequence (P31941 whole entry, looked up): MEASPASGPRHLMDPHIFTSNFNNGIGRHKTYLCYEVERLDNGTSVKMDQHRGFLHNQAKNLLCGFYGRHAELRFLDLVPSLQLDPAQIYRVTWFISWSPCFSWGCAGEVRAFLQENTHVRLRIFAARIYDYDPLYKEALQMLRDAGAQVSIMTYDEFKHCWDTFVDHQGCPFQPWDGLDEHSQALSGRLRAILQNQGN
APJ antagonist: antagonists of human apelin receptor APJ, primary screen, CHO-K1 cells, beta-arrestin complementation, luminescence | inhibition, % at 20 µM | 330,000 compounds, 0.32% hits;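 active = inhibition above about 40% at 20 µM, limit read from the data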;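 note: cells challenged with 10 nM apelin-13 agonist together with compound; plate controls were apelin-13 plus DMSO wells for no effect and DMSO wells lacking apelin-13 for full effect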
APOBEC3G inh: APOBEC3G DNA deaminase inhibitors, primary screen, biochemical, fluorescence, single-stranded DNA substrate, uHTS. DNA dC->dU-editing enzyme APOBEC-3G (Homo sapiens), Q9HC16. recombinant A3G, ssDNA deamination FAM/TAMRA fluorescence. inhibition, % at 20 µM. 330,000 compounds, 0.28% hits. AID 493012, 2011;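 active = inhibition of at least 40% at 20 µM, with no more than 30% in the related APOBEC3A deaminase screen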;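 note: plate controls were DMSO wells with A3G for no effect and wells lacking A3G enzyme for full effect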
CXCR6 block: CXCR6 receptor inhibitors, primary screen, cell-based, beta-arrestin, luminescence, CHO-K1 PathHunter, 1536-well | inhibition, % at 20 µM | 360,000 compounds, 0.36% hits; in the data active = inhibition above about 34%, passing the limit was not always enough;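 note: antagonist mode with CXCL16 agonist at 10 nM final; 0% = 10 nM CXCL16 with DMSO and 100% = unstimulated wells without agonist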
APJ agonist: agonists of human apelin receptor APJ, primary screen, CHO-K1 cells, PathHunter beta-arrestin, luminescence; 0% DMSO wells, 100% apelin; 330,000 compounds, 0.11% hits; P35414; activation, % at 20 µM;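 active = activation more than six SD over the plate average, tested at 20 µM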;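 note: 0% = DMSO alone and 100% = apelin-13 at 10 nM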
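Test system – PathHunter CHO-K1 APJ (AGTRL-1) beta-arrestin reporter cells · Input – 1000 cells/well · Compound – single test compound dose, 20 µM final, 1% DMSO · Times – compound stimulation 90 min at 25 °C, detection 60 min · Technique – beta-gal luminescence · Read-out basis – APJ–arrestin association signal · Control set – negative DMSO alone, positive Apelin-13 at 10 nM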
CCR6 antag: CCR6 receptor antagonists, primary screen, cell-based, CHO-K1, luminescence, beta-arrestin, uHTS. C-C chemokine receptor type 6 (Homo sapiens), P51684. CHO-K1 CCR6 PathHunter beta-arrestin, CCL20-stimulated. inhibition, % at 20 µM. 340,000 compounds, 0.49% hits. AID 493098, 2011;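 active = compounds whose inhibition of the agonist-driven luminescence signal at 20 µM reaches about 50%, limit read from the data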;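 note: cells stimulated with CCL20 at 14 nM final; plate controls were DMSO with CCL20 for no effect and DMSO without agonist for full effect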
A3G conf: APOBEC3G deaminase inhibitor retest, confirmation, biochemical, fluorescence, single-stranded DNA substrate, single concentration. shares compounds with APOBEC3G inh. recombinant A3G ssDNA deaminase, UDG/FAM-TAMRA fluorescence. inhibition, % at 20 µM. 890 compounds, 72% hits;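 active = inhibition reaching a set limit in any replicate at 20 µM, the limit being 80% of the first screen's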
UDG A3G counter: E. coli UDG inhibitors, confirmation, counter-screen for APOBEC3G inhibitor project, biochemical, single concentration, fluorescence, FAM/TAMRA oligo; shares compounds with APOBEC3G inh; UDG counterscreen; inhibition, % at 20 µM; 710 tested, under 10 active; AID 504715, 2011;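 active = compounds giving 40% or more inhibition at 20 µM in any one of the three replicates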;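 note: plate controls were DMSO wells with UDG and oligo for no effect and DMSO wells lacking both for full effect; inhibitors lower the FAM signal released by uracil excision and alkaline cleavage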
Target sequence (P12295 whole entry, looked up): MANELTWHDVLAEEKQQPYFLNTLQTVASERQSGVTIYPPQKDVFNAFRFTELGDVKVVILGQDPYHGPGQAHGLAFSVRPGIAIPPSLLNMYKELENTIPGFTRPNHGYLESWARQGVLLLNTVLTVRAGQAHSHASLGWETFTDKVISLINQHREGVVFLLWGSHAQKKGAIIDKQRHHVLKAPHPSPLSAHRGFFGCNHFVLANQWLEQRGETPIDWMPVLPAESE
* marks the source's active call; other numbers are inactive results; nt = not tested or not shown.

SMILES	APOBEC3A inh	APJ antagonist	APOBEC3G inh	CXCR6 block	APJ agonist	CCR6 antag	A3G conf	UDG A3G counter
Cc1cc(C)c2c(=O)n(CC(=O)N3CCC(Cc4ccccc4)CC3)sc2n1	1.6	-5.9	42.8*	nt	5.6	nt	57.8*	nt
S=c1nc[nH]c2c1[nH]c1ccc(Cl)cc12	-5.8	-6.5	20.9	-10.7	-1.5	19.1	nt	nt
Cc1ccccc1NC(=O)Nc1ccc2c(c1)CCC2	-0.9	14.2	-5.2	1.9	-0.1	7.0	nt	nt
S=c1nc(-c2ccco2)[nH][nH]1	-1.5	-9.2	80.6*	2.5	-0.3	-5.5	93.8*	-3.7
Cc1ccc(S(=O)(=O)C(C#N)c2nc3ccccc3nc2N2CCCC2)cc1 (stereo unspecified)	-4.2	-27.3	45.1*	-23.2	9.7	-2.0	6.5	-3.5
Cc1ccccc1/C=N/n1c(-c2ccccn2)n[nH]c1=S	-5.1	18.1	71.9*	-7.5	-3.8	2.8	97.6*	0.7
CCn1ncc(Cl)c1C(=O)Nc1ccc2c(c1)CCC2	-5.2	3.3	-7.0	-16.1	0.8	nt	nt	nt
O=C(CN1CCN(CC(=O)Nc2cccc(F)c2)CC1)NCC1(N2CCOCC2)CCCCC1	-0.8	11.7	-0.8	-2.5	-3.0	4.8	nt	nt
S=c1[nH]nc(COc2ccccc2)n1/N=C/c1cccnc1	-1.0	11.3	55.7*	3.5	0.2	12.8	77.3*	-2.8
O=C(Nc1ncccc1O)c1ccc2c(c1)OCCO2	-2.2	-1.2	-8.4	-10.3	-5.3	-9.6	nt	nt
S=c1cnc2ccccc2[nH]1	-4.6	5.4	62.0*	-12.1	-5.1	-3.9	84.1*	3.0
Nc1ccc2nc(-c3cccc(-c4nc5ccc(N)cc5[nH]4)n3)[nH]c2c1	10.4	-22.4	43.5*	-8.7	0.5	-9.5	29.2*	0.8
CC(C)N1C(=O)C(=O)N(CC(=O)N(C)c2ccccc2)C1=O	-2.2	10.3	-6.3	3.7	-3.0	0.7	nt	nt
S=c1[nH]nc(-c2ccccn2)n1/N=C/c1c(Cl)cccc1Cl	-1.3	8.3	70.7*	-0.1	-4.4	13.0	92.8*	-0.4
Cc1c(C(=O)O)sc2nc(-c3cccs3)cc(C(F)(F)F)c12	-2.2	16.1	-7.8	0.6	0.8	-2.5	nt	nt
S=c1nc[nH]c2c1[nH]c1ccccc12	-4.3	-7.6	47.8*	13.8	5.0	18.6	71.3*	-1.0
Cc1ccc(-c2n[nH]c(=S)n2/N=C/c2ccncc2)cc1	-1.7	-20.1	53.1*	-0.7	-3.3	4.6	65.5*	7.3
CCOC(=O)C[C@H]1c2cc(F)ccc2S(=O)(=O)N1c1cccc(OC)c1	-0.6	-30.1	-4.3	1.3	-0.3	13.1	nt	nt
Cc1nn(-c2ccccc2)c(C)c1/C=N/n1c(-c2ccc(Cl)cc2)n[nH]c1=S	-4.4	16.3	-11.2	8.4	-4.3	18.8	nt	nt
Cc1ccc(C(=O)N/C(N)=N/c2nc3ccccc3o2)cc1	0.0	-25.0	-4.2	5.5	-1.7	21.4	nt	nt
Cc1ccc(C(=O)NN2C(=O)/C(=C/c3cn(C)c4ccccc34)SC2=S)cc1	nt	nt	nt	17.4	nt	25.7	nt	nt
